Assay results from paper PMC4755300 (European journal of medicinal chemistry, 2015).

Experiments:
[1] = tested on: ARPE19 cells; experiment: Confocal imaging of ARPE19 cells labeled with compound 9; type: cell-based, human; details: PB190 100 µM pretreatment 40 min
Method in brief: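 ARPE19 cells were grown in DMEM with 10% FBS and 1% penicillin-streptomycin under 5% CO2. Treatment and imaging were done in HBSS. Control wells were pretreated with PB190 100 µM for 40 min. Cells then received test compound 0.5 µM for 40 min and were rinsed twice in HBSS. Laser confocal imaging used a 60X oil objective, excitation 408 nm and emission detection 525 nm.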

[2] = Fluorescence spectroscopy; type: physicochemical; details: with respect to quinine sulfate
Method in brief: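 Excitation and emission spectra were recorded on the free base in EtOH (per table footnote) or in CHCl3. Fluorescence quantum yield was calculated relative to quinine sulfate.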

[3] = biological target: human σ1 receptors in MCF7σ1 cells (Homo sapiens, UniProt Q99720); experiment: Flow cytometry displacement of fluorescent tracers 5 or 6 in MCF7σ1 cells; type: binding; details: for concentration at which the cellular fluorescence signal reaches a plateau: MCF7 cell lines, 45 and 75 min incubation, flow cytometry; for effect on fluorescent signal by tracers 5 and 6 (100 nM): MCF7σ1 cells, masking compound at 10 µM
Chain of human σ1 receptors in MCF7σ1 cells (Q99720 whole entry): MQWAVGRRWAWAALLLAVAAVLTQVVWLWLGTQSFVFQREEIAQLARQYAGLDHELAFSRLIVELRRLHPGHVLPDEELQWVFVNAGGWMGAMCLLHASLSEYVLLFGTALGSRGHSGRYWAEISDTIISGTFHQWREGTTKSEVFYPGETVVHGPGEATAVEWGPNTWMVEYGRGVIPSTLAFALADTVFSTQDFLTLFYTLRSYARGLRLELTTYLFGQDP

[4] = biological target: σ1 receptor (Cavia porcellus, UniProt Q60492); experiment: σ1 receptor radioligand competition binding; design: species or system guinea pig; details: for σ1 versus σ2 receptor selectivity: ratio of σ2 and σ1 Ki
Chain of σ1 receptor (Q60492 whole entry): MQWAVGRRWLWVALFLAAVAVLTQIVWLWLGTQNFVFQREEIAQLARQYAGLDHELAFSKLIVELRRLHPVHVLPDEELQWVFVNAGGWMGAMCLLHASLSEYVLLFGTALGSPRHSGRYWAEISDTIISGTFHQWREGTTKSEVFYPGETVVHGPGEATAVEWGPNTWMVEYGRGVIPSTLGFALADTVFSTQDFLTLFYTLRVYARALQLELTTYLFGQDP

[5] = tested on: MCF7wt cells; experiment: Flow cytometry of fluorescent tracers 5 or 6 in MCF7wt cells; type: cell-based, human; details: masking compound at 10 µM
Method in brief: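 Parental MCF7 cells were grown in high-glucose DMEM with 10% FBS and 1% penicillin-streptomycin at 37 °C. […] Cells were washed twice in PBS, detached 10 min at 37 °C, pelleted and resuspended in PBS. Flow cytometry used a 530 nm band pass filter, 50,000 events per analysis.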

[6] = biological target: T1, σ2 receptor (Rattus norvegicus, UniProt Q5U3Y7); experiment: σ2 receptor radioligand competition binding, [3H]-DTG with 1 µM
T1 sequence (Q5U3Y7 1-176): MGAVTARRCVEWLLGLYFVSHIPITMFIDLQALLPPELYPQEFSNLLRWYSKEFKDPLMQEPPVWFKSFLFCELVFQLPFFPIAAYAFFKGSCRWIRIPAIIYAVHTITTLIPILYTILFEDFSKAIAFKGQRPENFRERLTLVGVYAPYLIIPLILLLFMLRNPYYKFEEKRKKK

[7] = tested on: ARPE19 cells; experiment: MTT cell viability assay, paraquat toxicity in ARPE19 cells; type: cell-based, human; details: 1 mM paraquat, 24 h

COc1ccc2c(c1)CCCC2CCCCN1CCC(C)CC1 (stereo not drawn) [PB190, 4-methyl-1-[4-(6-methoxy-1,2,3,4-tetrahydronaphthalen-1-yl)butyl]piperidine]
effect on labeling by compound 9 when cells prelabeled [1]: Lower intensity of labeling

CC1CCN(CCCCC2CCCc3cc(OCCCCCCN4C(=O)c5ccc(N(C)C)cc5C4=O)ccc32)CC1 (stereo not drawn) [Compound 5, 5-(Dimethylamino)-2-(6-((5-(4-(4-methylpiperidin-1-yl)butyl)-5,6,7,8-tetrahydronaphthalen-2-yl)oxy)hexyl)isoindoline-1,3-dione]
QY CHCl3 (fluorescence quantum yield) [2]: 0.5 | QY EtOH (fluorescence quantum yield) [2]: 0.02 | concentration at which the cellular fluorescence signal reaches a plateau [3]: 100 nM | σ1 versus σ2 receptor selectivity [4]: 10 fold

COc1cc2c(cc1OC)CN(CCCN1CCc3c(OC)cccc3C1=O)CC2 [Compound 10, 2-(3-(6,7-dimethoxy-3,4-dihydroisoquinolin-2(1H)-yl)propyl)-5-methoxy-3,4-dihydroisoquinolin-1(2H)-one, reference compound]
effect on fluorescent signal by tracers 5 and 6 (100 nM) [3]: only slightly decreased | effect on fluorescent signal by tracers 5 or 6 (100 nM) [5]: no change

CC1CCN(CCCCc2cccc3cc(OCCCCCCN4C(=O)c5ccc(N(C)C)cc5C4=O)ccc23)CC1 [Compound 6, 5-(Dimethylamino)-2-{6-[(5-(4-(4-methylpiperidin-1-yl)butyl)naphthalen-2-yl)oxy]hexyl}isoindole-1,3-dione]
QY CHCl3 (fluorescence quantum yield) [2]: 0.4 | QY EtOH (fluorescence quantum yield) [2]: 0.02 | concentration at which the cellular fluorescence signal reaches a plateau [3]: 100 nM | decrease of σ2 affinity in comparison to the lead compound ([6]; 6 vs PB212): 2.5 fold | σ1 versus σ2 receptor selectivity [4]: 10 fold

CC(C)=CCN1CC[C@]2(C)c3cc(O)ccc3C[C@H]1[C@H]2C [(+)-Pentazocine, reference compound]
effect on fluorescent signal by tracers 5 and 6 (100 nM) [3]: strongly decreased | effect on fluorescent signal by tracers 5 or 6 (100 nM) [5]: no change

CN(C)c1ccc2c(c1)C(=O)N(CCCCCCOc1cccc3c1CCCC3CCC(=O)N1CCN(C3CCCCC3)CC1)C2=O (stereo not drawn) [Compound 9, 2-(6-((5-(3-(4-Cyclohexylpiperazin-1-yl)-3-oxopropyl)-5,6,7,8-tetrahydronaphthalen-1-yl)oxy)hexyl)-5-(dimethylamino) isoindole-1,3-dione]
QY CHCl3 (fluorescence quantum yield) [2]: 0.4 | QY EtOH (fluorescence quantum yield) [2]: 0.02 | cytoprotection against paraquat-mediated toxicity (MTT viability) [7]: protects against such toxicity | Ki [6]: 38.4 ± 10.9 nM | σ2 receptor affinity higher than that of the lead compound ([6]; 9 vs 1): 5 fold | Ki [4]: 13.1 ± 5.02 nM | σ1 versus σ2 receptor selectivity [4]: 3 fold
